Results published in ChEMBL document CHEMBL1148398, “Design, synthesis, and biological evaluation of thio-containing compounds with serum HDL-cholesterol-elevating properties” (2004).

Columns and labels:
[1] = test system: Cricetinae gen. sp.; assay: Effect of compound on very low-density lipoprotein cholesterol levels in 4th group of cholesterol-fed male hamsters at 100 mg/kg/day after 14 days of treatment; conditions: Mesocricetus auratus
[2] = test system: Rattus norvegicus; assay: Effect of compound on alkaline phosphatase (ALKP) levels in 7th group of normal chow-fed male rats after a dose of 100 mg/kg/day; format: functional, organism-based
Procedure, shortened: (§1)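 Male Sprague–Dawley CD rats (60–80 g) on standard chow under a reversed 12 h light/dark cycle. Compound was suspended in 1.3% Tween 80/0.25% CMC and given as a single daily oral gavage dose for 4 days. Rats were fasted overnight and killed 24 h after the last dose. Serum ALT, AST, ALKP and LDH were read on a clinical analyzer. Weight gain was start versus end weight. Mean ± SEM, n = 6.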

[3] = test system: Rattus norvegicus; assay: Effect of compound on alanine aminotransferase (ALT) levels in 3rd group of normal chow-fed male rats after a dose of 5 mg/kg/day; format: functional, organism-based
Procedure, shortened: as §1

[4] = test system: Rattus norvegicus; assay: Effect of compound on low-density lipoprotein cholesterol levels in 7th group of normal chow-fed male rats after a dose of 100 mg/kg/day; format: functional, organism-based
Procedure, shortened: (§2)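 Male Sprague–Dawley CD rats, 60–80 g, on standard chow with reverse 12 h light/dark cycle. One oral gavage dose daily for 4 days, suspended in 1.3% Tween 80 and 0.25% CMC. Fasted overnight; sacrificed 24 h after the last dose. Serum TC on clinical analyzer, lipoproteins by FPLC with cholesterol per fraction, T4 on analyzer. Mean ± SEM, six rats per group.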

[5] = test system: Rattus norvegicus; assay: Effect of compound on alkaline phosphatase (ALKP) levels in 5th group of normal chow-fed male rats after a dose of 20 mg/kg/day; format: functional, organism-based
Procedure, shortened: as §1

[6] = test system: Cricetinae gen. sp.; assay: Percent change in low-density lipoprotein cholesterol following oral administration of compound in hypercholesterolemic hamsters at 100 mg/kg/day for 14 days; format: functional
Procedure, shortened: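 Male Syrian Golden hamsters pre-fed chow plus 0.25% cholesterol for 2 weeks and kept on it. Dosed 100 mg/kg/day by oral gavage in 2% Tween 80/saline for 14 days. Serum total cholesterol and glycerol-blanked triglycerides read enzymatically; lipoproteins separated by FPLC with cholesterol measured in each fraction. % change versus vehicle controls; six per group, p < 0.05.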

[7] = test system: Mesocricetus auratus; assay: Effect of compound on alanine aminotransferase (ALT) levels in 3rd group of cholesterol-fed male hamsters at 30 mg/kg/day after 14 days of treatment
[8] = test system: Cricetinae gen. sp.; assay: Effect of compound on lactic dehydrogenase (LDH) levels in 2nd group of cholesterol-fed male hamsters at 10 mg/kg/day after 14 days of treatment; conditions: Mesocricetus auratus
[9] = test system: Rattus norvegicus; assay: Effect of compound on total plasma cholesterol levels in 1st group of normal chow-fed male rats after a dose of 1 mg/kg/day; format: functional, organism-based
Procedure, shortened: as §2

[10] = test system: Rattus norvegicus; assay: Effect of compound on alkaline phosphatase (ALKP) levels in 1st group of normal chow-fed male rats after a dose of 1 mg/kg/day; format: functional, organism-based
Procedure, shortened: as §1

[11] = test system: Cricetinae gen. sp.; assay: Effect of compound on alkaline phosphatase (ALKP) levels in 1st group of cholesterol-fed male hamsters at 3 mg/kg/day after 14 days of treatment; conditions: Mesocricetus auratus
[12] = test system: Cricetinae gen. sp.; assay: Effect of compound on thyroxine levels in 1st group of cholesterol-fed male hamsters at 3 mg/kg/day after 14 days of treatment; conditions: Mesocricetus auratus
[13] = test system: Cricetinae gen. sp.; assay: Effect of compound on aspartate aminotransferase (AST) levels in 3rd group of cholesterol-fed male hamsters at 30 mg/kg/day after 14 days of treatment; conditions: Mesocricetus auratus
[14] = test system: Rattus norvegicus; assay: Effect of compound on very low-density lipoprotein cholesterol levels in 5th group of normal chow-fed male rats after a dose of 20 mg/kg/day; format: functional, organism-based
Procedure, shortened: (§3)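 Male Sprague–Dawley CD rats (60–80 g) on Purina 5001 chow with a reverse 12 h light/dark cycle. Dosed once daily by oral gavage for 4 days, suspended in 1.3% Tween 80 / 0.25% CMC. Fasted overnight and bled 24 h after the last dose. Serum TC and glycerol-blanked TG measured enzymatically; VLDL-C by FPLC fractionation with cholesterol assay. n=6, mean ± SEM.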

[15] = test system: Rattus norvegicus; assay: Effect of compound on low-density lipoprotein cholesterol levels in 6th group of normal chow-fed male rats after a dose of 50 mg/kg/day; format: functional, organism-based
Procedure, shortened: as §2

[16] = test system: Cricetinae gen. sp.; assay: Effect of compound on triglycerides level in 4th group of cholesterol-fed male hamsters at 100 mg/kg/day after 14 days of treatment; conditions: Mesocricetus auratus
[17] = test system: Cricetinae gen. sp.; assay: Effect of compound on alanine aminotransferase (ALT) levels in 1st group of cholesterol-fed male hamsters at 3 mg/kg/day after 14 days of treatment; conditions: Mesocricetus auratus
[18] = test system: Rattus norvegicus; assay: Effect of compound on thyroxine levels in 7th group of normal chow-fed male rats after a dose of 100 mg/kg/day; format: functional, organism-based
Procedure, shortened: as §2

[19] = test system: Rattus norvegicus; assay: Effect of compound on very low-density lipoprotein cholesterol levels in 1st group of normal chow-fed male rats after a dose of 1 mg/kg/day; format: functional, organism-based
Procedure, shortened: as §3

[20] = test system: Cricetinae gen. sp.; assay: Effect of compound on lactic dehydrogenase (LDH) levels in 1st group of cholesterol-fed male hamsters at 3 mg/kg/day after 14 days of treatment; conditions: Mesocricetus auratus
[21] = test system: Rattus norvegicus; assay: Effect of compound on triglycerides level in 2nd group of normal chow-fed male rats after a dose of 2 mg/kg/day; format: functional, organism-based
Procedure, shortened: as §3

[22] = test system: Rattus norvegicus; assay: Effect of compound on alkaline phosphatase (ALKP) levels in 6th group of normal chow-fed male rats after a dose of 50 mg/kg/day; format: functional, organism-based
Procedure, shortened: as §1

[23] = test system: Rattus norvegicus; assay: Effect of compound on aspartate aminotransferase (AST) levels in 2nd group of normal chow-fed male rats after a dose of 2 mg/kg/day; format: functional, organism-based
Procedure, shortened: as §1

[24] = test system: Rattus norvegicus; assay: Effect of compound on lactic dehydrogenase (LDH) levels in 7th group of normal chow-fed male rats after a dose of 100 mg/kg/day; format: functional, organism-based
Procedure, shortened: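 Male Sprague–Dawley CD rats, 60–80 g, on chow with a reverse 12 h light/dark cycle. Given one oral gavage dose daily for 4 days, suspended in 1.3% Tween 80/0.25% CMC. Fasted overnight and sacrificed 24 h after the last dose for blood and liver. Serum liver enzymes read on a clinical analyzer. Six per group, mean ± SEM.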

[25] = test system: Rattus norvegicus; assay: Effect of compound on low-density lipoprotein cholesterol levels in 5th group of normal chow-fed male rats after a dose of 20 mg/kg/day; format: functional, organism-based
Procedure, shortened: as §2

[26] = test system: Cricetinae gen. sp.; assay: Effect of compound on lactic dehydrogenase (LDH) levels in 3rd group of cholesterol-fed male hamsters at 30 mg/kg/day after 14 days of treatment; conditions: Mesocricetus auratus
[27] = test system: Rattus norvegicus; assay: Effect of compound on alkaline phosphatase (ALKP) levels in 3rd group of normal chow-fed male rats after a dose of 5 mg/kg/day; format: functional, organism-based
Procedure, shortened: as §1

[28] = test system: Cricetinae gen. sp.; assay: Effect of compound on low-density lipoprotein cholesterol levels in 1st group of cholesterol-fed male hamsters at 3 mg/kg/day after 14 days of treatment; conditions: Mesocricetus auratus

For CCN1CC(=O)N(c2cc(Cl)ccc2C)C1=S, the Serum level [1] was 81 mg/dL, the Level [2] was 382 U l-1 and the Level [3] was 62 U l-1. It also gave a Serum level [4] of 8.7 mg/dL, a Level [5] of 385 U l-1 and a Change [6] of -30.1%. The Level [7] was 112 U l-1, the Level [8] was 1310 U l-1 and the Serum level [9] was 55 mg/dL. The Level [10] was 312 U l-1, the Level [11] was 154 U l-1 and the Serum level [12] was 5.8 µg/dL. For the same compound, the Level [13] was 204 U l-1, the Serum level [14] was 5.3 mg/dL and the Serum level [15] was 7.1 mg/dL. It also gave a Serum level [16] of 342 mg/dL, a Level [17] of 182 U l-1 and a Serum level [18] of 3.4 µg/dL. The Serum level [19] was 4.3 mg/dL, the Level [20] was 1230 U l-1 and the Serum level [21] was 15 mg/dL. It also gave a Level [22] of 330 U l-1, a Level [23] of 195 U l-1 and a Level [24] of 681 U l-1. For the same compound, the Serum level [25] was 8.5 mg/dL, the Level [26] was 823 U l-1 and the Level [27] was 344 U l-1. For the same compound, the Serum level [28] was 178 mg/dL.
